Experimental data reported in ChEMBL document CHEMBL5058577, “EUbOPEN Chemogenomics Library 2 (Multiplex)” (2022).

System: Fibroblast
Assay: Multiplex assay against human fibroblast
Type: toxicity, cell-based
Procedure, shortened: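 Compound was added to live cells that had been stained at seeding with Hoechst33342, BioTracker Green Microtubule Cytoskeleton Dye, MitoTracker Red and Annexin V Alexa Fluor 680, and imaging followed on a CQ1 microscope at 37°C and 5% CO2. CellPathfinder machine-learning gating divided cells into Hoechst high-intensity objects or normal cells, normal cells into healthy, pyknosed or fragmented nuclei, and pyknosed cells into mitotic or apoptotic. Tubulin, mitochondrial-mass and membrane-permeability phenotypes are per cents of healthy-nucleus cells.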

[1] = 12 h, 1 µM, compound concentration 1 uM, replicate 1
[2] = 12 h, 1 µM, compound concentration 1 uM, replicate 2
[3] = 12 h, 10 µM, compound concentration 10 uM, replicate 1
[4] = 12 h, 10 µM, compound concentration 10 uM, replicate 2
[5] = 24 h, 1 µM, compound concentration 1 uM, replicate 1
[6] = 24 h, 1 µM, compound concentration 1 uM, replicate 2
[7] = 24 h, 10 µM, compound concentration 10 uM, replicate 1
[8] = 24 h, 10 µM, compound concentration 10 uM, replicate 2
[9] = 48 h, 1 µM, compound concentration 1 uM, replicate 1
[10] = 48 h, 1 µM, compound concentration 1 uM, replicate 2
[11] = 48 h, 10 µM, compound concentration 10 uM, replicate 1
[12] = 48 h, 10 µM, compound concentration 10 uM, replicate 2

## CCCCC[C@H](O)/C=C/[C@H]1[C@H](O)CC(=O)[C@@H]1CCCCCCC(=O)O [ALPROSTADIL]
[1]
  Population Apoptotic (%): 61%
  Population Fragmented Nuclei (%): 16%
  Population Healthy Nuclei (%): 71%
  Population Hoechst High Intensity Objects (%): 0%
  Population Membrane Permeable-Phenotype (%): 0%
  Population Mitochondria Different-Phenotype (%): 1%
  Population Mitotic Cells (%): 38%
  Population Normal (%): 99%
  Population Pyknosed Nuclei (%): 12%
  Population Tubulin-Different-Phenotype (%): 12%
  Total Cell Count: 150
[2]
  Population Apoptotic (%): 43%
  Population Fragmented Nuclei (%): 23%
  Population Healthy Nuclei (%): 57%
  Population Hoechst High Intensity Objects (%): 4%
  Population Membrane Permeable-Phenotype (%): 10%
  Population Mitochondria Different-Phenotype (%): 2%
  Population Mitotic Cells (%): 56%
  Population Normal (%): 95%
  Population Pyknosed Nuclei (%): 18%
  Population Tubulin-Different-Phenotype (%): 38%
  Total Cell Count: 169
[3]
  Population Apoptotic (%): 36%
  Population Fragmented Nuclei (%): 7%
  Population Healthy Nuclei (%): 75%
  Population Hoechst High Intensity Objects (%): 5%
  Population Membrane Permeable-Phenotype (%): 2%
  Population Mitochondria Different-Phenotype (%): 4%
  Population Mitotic Cells (%): 63%
  Population Normal (%): 94%
  Population Pyknosed Nuclei (%): 17%
  Population Tubulin-Different-Phenotype (%): 26%
  Total Cell Count: 136
[4]
  Population Apoptotic (%): 34%
  Population Fragmented Nuclei (%): 25%
  Population Healthy Nuclei (%): 43%
  Population Hoechst High Intensity Objects (%): 16%
  Population Membrane Permeable-Phenotype (%): 11%
  Population Mitochondria Different-Phenotype (%): 1%
  Population Mitotic Cells (%): 65%
  Population Normal (%): 83%
  Population Pyknosed Nuclei (%): 31%
  Population Tubulin-Different-Phenotype (%): 45%
  Total Cell Count: 146
[5]
  Population Apoptotic (%): 25%
  Population Fragmented Nuclei (%): 15%
  Population Healthy Nuclei (%): 73%
  Population Hoechst High Intensity Objects (%): 0%
  Population Membrane Permeable-Phenotype (%): 0%
  Population Mitochondria Different-Phenotype (%): 1%
  Population Mitotic Cells (%): 75%
  Population Normal (%): 99%
  Population Pyknosed Nuclei (%): 10%
  Population Tubulin-Different-Phenotype (%): 15%
  Total Cell Count: 147
[6]
  Population Apoptotic (%): 43%
  Population Fragmented Nuclei (%): 22%
  Population Healthy Nuclei (%): 53%
  Population Hoechst High Intensity Objects (%): 2%
  Population Membrane Permeable-Phenotype (%): 8%
  Population Mitochondria Different-Phenotype (%): 8%
  Population Mitotic Cells (%): 56%
  Population Normal (%): 97%
  Population Pyknosed Nuclei (%): 24%
  Population Tubulin-Different-Phenotype (%): 40%
  Total Cell Count: 165
[7]
  Population Apoptotic (%): 63%
  Population Fragmented Nuclei (%): 14%
  Population Healthy Nuclei (%): 69%
  Population Hoechst High Intensity Objects (%): 2%
  Population Membrane Permeable-Phenotype (%): 0%
  Population Mitochondria Different-Phenotype (%): 2%
  Population Mitotic Cells (%): 36%
  Population Normal (%): 97%
  Population Pyknosed Nuclei (%): 15%
  Population Tubulin-Different-Phenotype (%): 19%
  Total Cell Count: 147
[8]
  Population Apoptotic (%): 30%
  Population Fragmented Nuclei (%): 27%
  Population Healthy Nuclei (%): 45%
  Population Hoechst High Intensity Objects (%): 13%
  Population Membrane Permeable-Phenotype (%): 16%
  Population Mitochondria Different-Phenotype (%): 3%
  Population Mitotic Cells (%): 69%
  Population Normal (%): 86%
  Population Pyknosed Nuclei (%): 26%
  Population Tubulin-Different-Phenotype (%): 59%
  Total Cell Count: 157
[9]
  Population Apoptotic (%): 32%
  Population Fragmented Nuclei (%): 18%
  Population Healthy Nuclei (%): 62%
  Population Hoechst High Intensity Objects (%): 1%
  Population Membrane Permeable-Phenotype (%): 1%
  Population Mitochondria Different-Phenotype (%): 4%
  Population Mitotic Cells (%): 67%
  Population Normal (%): 98%
  Population Pyknosed Nuclei (%): 18%
  Population Tubulin-Different-Phenotype (%): 30%
  Total Cell Count: 152
[10]
  Population Apoptotic (%): 55%
  Population Fragmented Nuclei (%): 26%
  Population Healthy Nuclei (%): 51%
  Population Hoechst High Intensity Objects (%): 3%
  Population Membrane Permeable-Phenotype (%): 6%
  Population Mitochondria Different-Phenotype (%): 8%
  Population Mitotic Cells (%): 44%
  Population Normal (%): 96%
  Population Pyknosed Nuclei (%): 21%
  Population Tubulin-Different-Phenotype (%): 44%
  Total Cell Count: 162
[11]
  Population Apoptotic (%): 62%
  Population Fragmented Nuclei (%): 11%
  Population Healthy Nuclei (%): 62%
  Population Hoechst High Intensity Objects (%): 2%
  Population Membrane Permeable-Phenotype (%): 1%
  Population Mitochondria Different-Phenotype (%): 7%
  Population Mitotic Cells (%): 37%
  Population Normal (%): 97%
  Population Pyknosed Nuclei (%): 26%
  Population Tubulin-Different-Phenotype (%): 34%
  Total Cell Count: 144
[12]
  Population Apoptotic (%): 48%
  Population Fragmented Nuclei (%): 33%
  Population Healthy Nuclei (%): 44%
  Population Hoechst High Intensity Objects (%): 16%
  Population Membrane Permeable-Phenotype (%): 13%
  Population Mitotic Cells (%): 51%
  Population Normal (%): 83%
  Population Pyknosed Nuclei (%): 22%
  Population Tubulin-Different-Phenotype (%): 60%
